# Measured values from ChEMBL document CHEMBL1122886, “Nucleoside conjugates. 6. Synthesis and comparison of antitumor activity of 1-beta-D-arabinofuranosylcytosine conjugates of corticosteroids and selected lipophilic alcohols” (1985).
# What was measured:
# [1] = test system: L1210; assay: Percent hydrolysis by phosphodiesterase I at 24-h incubation after 30-minutes incubation.; type: functional, Mus musculus
# [2] = test system: L1210; assay: In vitro cytotoxicity with cleavage by phosphodiesterase-I concentration for 50% loss of viability was determined at 72 hours.; type: functional; conditions: Mus musculus, L1210, 72 h; read-out: ED50 (the source's name)
# [3] = test system: Mus musculus; assay: In Vivo Antitumor activity against intraperitoneally inoculated L1210 Lymphoid leukemic mice. Percent increase in life span. Treatment schedule is 1-9 qd.; type: functional
# Summary of the method: (§1)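 C3D2F1/J mice (C3H/HEJ female × DBA/2J male), groups of six, av wt 25 g, inoculated ip with 1 × 10^6 L1210 cells. Daily ip treatment (qd 1-5 or qd 1-9) started 24 h after inoculation, over a wide dose range. Mice observed daily until death or 45 days. ILS = (T/C − 1) × 100. Active range is doses giving ILS ≥25%; optimum dose gives the greatest ILS.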
# [4] = species: Mus musculus; assay: Dose producing greatest increase in life span of mice bearing lymphoid leukemia, treatment schedule is 1-5 qd.; type: functional; summary of the method: as §1
# [5] = test system: Mus musculus; assay: Dose producing greatest increase in life span >/=25% in mice bearing lymphoid leukemia, treatment schedule is 1-5 qd; 20-80 [mg(umol)/kg] /day; type: functional; summary of the method: as §1
# [6] = species: Mus musculus; assay: Number of animals survived after 30-days in mice bearing lymphoid leukemia, treatment schedule is 1-5 qd.; type: functional; summary of the method: as §1
# [7] = test system: Mus musculus; assay: In Vivo Antitumor activity against intraperitoneally inoculated L1210 Lymphoid leukemic mice. Number of animals survived after 30-days. Treatment schedule is 1-9 qd.; type: functional; summary of the method: as §1
# [8] = test system: Mus musculus; assay: In vivo antitumor activity against intraperitoneally inoculated L1210 Lymphoid leukemic mice (Dose producing greatest increase in life span, treatment schedule is 1- 9 qd); type: functional; summary of the method: as §1
# [9] = species: Mus musculus; assay: Weight change observed on day 8 in mice bearing lymphoid leukemia, treatment schedule is 1-5 qd.; type: functional
# Summary of the method: (§2)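 C3D2F1/J mice (C3H/HEJ female × DBA/2J male), groups of six, average weight 25 g, were inoculated ip with 1 × 10^6 L1210 cells. Ip treatment began 24 h after inoculation, daily on days 1-5 or 1-9, over a wide dose range. Mice were observed daily until death or 45 days. Body-weight change was recorded, and ILS was calculated as (T/C − 1) × 100.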
# [10] = test system: Mus musculus; assay: In vivo antitumor activity against intraperitoneally inoculated L1210 lymphoid leukemic mice (Weight change observed on day 8.Treatment schedule is 1-9 qd); type: functional; summary of the method: as §2
# [11] = species: Mus musculus; assay: Percent increase in life span in mice bearing lymphoid leukemia, treatment schedule is 1-5 qd.; type: functional; summary of the method: as §1
# [12] = test system: Mus musculus; assay: Dose producing greatest increase in life span >/=25% in mice bearing lymphoid leukemia, treatment schedule is 1-9 qd; 40-80 [mg(umol)/kg] /day; type: functional; summary of the method: as §1
# [13] = test system: Mus musculus; assay: Dose producing greatest increase in life span >/=25% in mice bearing lymphoid leukemia, treatment schedule is 1-5 qd; 20-60 [mg(umol)/kg] /day; type: functional; summary of the method: as §1
# [14] = test system: Mus musculus; assay: Dose producing greatest increase in life span >/=25% in mice bearing lymphoid leukemia, treatment schedule is 1-5 qd; 40-60 [mg(umol)/kg] /day; type: functional; summary of the method: as §1
# [15] = species: Mus musculus; assay: Number of animals survived after 30-days in mice bearing lymphoid leukemia, treatment schedule is 1-9 qd.; type: functional; summary of the method: as §1
# [16] = test system: Mus musculus; assay: Dose producing greatest increase in life span >/=25% in mice bearing lymphoid leukemia, treatment schedule is 1-5 qd; 5-80 [mg(umol)/kg] /day; type: functional; summary of the method: as §1
# [17] = species: Mus musculus; assay: Percent increase in life span in mice bearing lymphoid leukemia, treatment schedule is 1-9 qd.; type: functional; summary of the method: as §1
# [18] = test system: Mus musculus; assay: Dose producing greatest increase in life span >/=25% in mice bearing lymphoid leukemia, treatment schedule is 1-9 qd; 5-20 [mg(umol)/kg] /day; type: functional; summary of the method: as §1
SMILES,Hydrolysis [1] [%],EC50 [2] [nM],Optimal dose [4] [mg/kg/day],30 day survivors [6],Weight change [9] [g mouse-1 on day 8],ILS [11] [%],further results
Nc1ccn(C2O[C@H](COP(=O)(O)OCC34CC5CC(CC(C5)C3)C4)[C@@H](O)[C@@H]2O)c(=O)n1 (stereo partly drawn),9,1250,,,,,
CC12CCC(=O)C=C1CCC1C2C(O)CC2(C)C1CC[C@@H]2C(=O)COP(=O)(O)OP(=O)(O)OC[C@H]1OC(n2ccc(N)nc2=O)[C@@H](O)[C@@H]1O (stereo partly drawn),100,90,60,0,-0.45,95,ILS [3]: 152%; Active dose range [5]: 20 mg/kg/day; 30 day survivors [7]: 2; Optimal dose [8]: 80 mg/kg/day; Weight change [10]: -1.95 g mouse-1 on day 8; Active dose range [12]: 40 mg/kg/day
CCCCCCCCCCCCCCCCOP(=O)(O)OP(=O)(O)OC[C@H]1OC(n2ccc(N)nc2=O)[C@@H](O)[C@@H]1O (stereo partly drawn),80,4300,40,0,2.92,38,Active dose range [13]: 20 mg/kg/day
Nc1ccn([C@@H]2O[C@H](COP(=O)(O)O)[C@@H](O)[C@H]2O)c(=O)n1,,50,,,,,
CC12CCC(=O)C=C1CCC1C2C(=O)CC2(C)C1CC[C@]2(O)C(=O)COP(=O)(O)OP(=O)(O)OC[C@H]1OC(n2ccc(N)nc2=O)[C@@H](O)[C@@H]1O (stereo partly drawn),100,80,40,0,-0.78,36,Active dose range [14]: 40 mg/kg/day
C[C@]12C[C@H](O)[C@H]3[C@@H](CCC4=CC(=O)CC[C@@]43C)[C@@H]1CC[C@@H]2C(=O)COP(=O)(O)O.Nc1ccn([C@@H]2O[C@H](COP(=O)(O)O)[C@@H](O)[C@@H]2O)c(=O)n1,,80,,,,,
Nc1ccn(C2O[C@H](COP(=O)(O)OCC3CCCCC3)[C@@H](O)[C@@H]2O)c(=O)n1 (stereo partly drawn),0,7000,40,0,-0.67,-5,
Nc1ccn([C@@H]2O[C@H](CO)[C@@H](O)[C@@H]2O)c(=O)n1 [CYTARABINE],,190,9.2,1,-2.66,63,30 day survivors [15]: 1; Active dose range [16]: 5 mg/kg/day; Optimal dose [8]: 9.2 mg/kg/day; Weight change [10]: -4.56 g mouse-1 on day 8; ILS [17]: 138%; Active dose range [18]: 5 mg/kg/day
CC12CCC(=O)C=C1CCC1C2CCC2(C)C1CC[C@@H]2C(=O)COP(=O)(O)OP(=O)(O)OC[C@H]1OC(n2ccc(N)nc2=O)[C@@H](O)[C@@H]1O (stereo partly drawn),100,160,20,0,-3.73,22,
CC12CCC(=O)C=C1CCC1C2C(O)CC2(C)C1CC[C@]2(O)C(=O)COP(=O)(O)OP(=O)(O)OC[C@H]1OC(n2ccc(N)nc2=O)[C@@H](O)[C@@H]1O (stereo partly drawn),,,,,,86,
Nc1ccn(C2O[C@H](COP(=O)(O)OCCCl)[C@@H](O)[C@@H]2O)c(=O)n1 (stereo partly drawn),2,3130,,,,,
CC12CC(O)C3C4C=CC(=O)C=C4CCC3C1CC[C@]2(O)C(=O)COP(=O)(O)OP(=O)(O)OC[C@H]1OC(n2ccc(N)nc2=O)[C@@H](O)[C@@H]1O (stereo partly drawn),,,,,,116,
Nc1ccn(C2O[C@H](COP(=O)(O)OP(=O)(O)OCC3CCCCC3)[C@@H](O)[C@@H]2O)c(=O)n1 (stereo partly drawn),80,5600,,,,,
Nc1ccn([C@@H]2O[C@H](COP(=O)(O)OCCC34CC5CC(CC(C5)C3)C4)[C@@H](O)[C@@H]2O)c(=O)n1,25,310,40,0,0.87,18,
CCCCCCCCCCCCCCCCOP(=O)(O)OC[C@H]1O[C@@H](n2ccc(N)nc2=O)[C@@H](O)[C@@H]1O,0,16500,20,,-4.75,-22,No. of survivors [6]: 0
CC12CCC(=O)C=C1CCC1C2CCC2(C)C1CC[C@]2(O)C(=O)COP(=O)(O)OP(=O)(O)OC[C@H]1OC(n2ccc(N)nc2=O)[C@@H](O)[C@@H]1O (stereo partly drawn),100,20,60,0,-2.15,33,Active dose range [13]: 20 mg/kg/day
